Experimental data from ChEMBL document CHEMBL3576864, “Striatoids A-F, Cyathane Diterpenoids with Neurotrophic Activity from Cultures of the Fungus Cyathus striatus” (J Nat Prod, 2015).
Calls of active or inactive are those of the source. The calls are words filed in the database; no cut-off is given here.

Legend:
PC-12 [1] = assay: Neurotrophic activity in rat PC12 cells assessed as enhancement of NGF-induced neurite outgrowth after 48 hrs by inverted microscopic analysis; assay type: functional, cell-based
In short: (§1)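 PC-12 cells grown in F-12 (Ham) with 10% heat-inactivated HS, 5% FBS, penicillin/streptomycin, 37 °C, 5% CO2. Seeded on poly-L-lysine wells (2 × 10^4 cells/mL), 24 h. Switched to low serum (1% HS, 0.5% FBS), then dosed 10–40 μM with NGF 20 ng/mL (vehicle 0.1% DMSO), triplicate wells, 48 h. Phase-contrast scoring: ≥100 cells in each of five random fields; neurite ≥ one cell body = positive, as % of cells.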

PC-12 [2] = assay: Effect on neurite outgrowth in rat PC12 cells at 10 to 40 uM after 48 hrs by inverted microscopic analysis; assay type: functional, cell-based; in short: as §1

| Structure (SMILES) | Activity (PC-12 [1]) | Activity (PC-12 [2]) |
| --- | --- | --- |
| CC(C)C1=C2[C@H]3CC=C4[C@H]5O[C@H]6CO[C@H]7O[C@@H]([C@@H]4[C@@]7(O)[C@@]6(O)O5)[C@]3(C)CC[C@@]2(C)[C@@H](O)C1 | Dose-dependent effect | inactive |
| CC(C)C1=C2[C@H]3CC=C4[C@@H](O)[C@@]5(O)CO[C@H]6O[C@@H]([C@@H]4[C@@]6(O)[C@H]5O)[C@]3(C)CC[C@@]2(C)[C@@H](O)C1 | Dose-dependent effect | inactive |
| CC(C)C1=C2[C@H]3CC=C4[C@@H]5O[C@]6(O)[C@@]7(O)[C@@H](OC[C@]6(O)O5)O[C@@H]([C@@H]47)[C@]3(C)CC[C@@]2(C)[C@@H](O)C1 | Dose-dependent effect | inactive |
| CC(=O)O[C@@H]1[C@H]2CC[C@@H]3C4=C(C(C)C)C[C@H](O)[C@]4(C)CC[C@@]3(C)[C@H]3O[C@@H]4OC[C@@]1(O)[C@H](O)[C@]4(O)[C@H]23 | Dose-dependent effect | inactive |
| CO[C@H]1O[C@@]2(O)[C@H](O)CO[C@H]3O[C@H]4[C@@H]([C@@H]1CC[C@@H]1C5=C(C(C)C)C[C@H](O)[C@]5(C)CC[C@]14C)[C@]32O | Dose-dependent effect | inactive |
| CC(=O)O[C@@H]1C2=CC[C@@H]3C4=C(C(C)C)C[C@H](O)[C@]4(C)CC[C@@]3(C)[C@H]3O[C@@H]4OC[C@@]1(O)[C@H](O)[C@]4(O)[C@H]23 | Dose-dependent effect | inactive |
